Tests used:
[1] = AUC(0 to t) in Kunming mouse plasma at 2 mg/kg, iv measured upto 24 hrs by LC-MS/MS method; assay type: ADME, organism-based; parameters: time < 24 hrs, dose 2 mg/kg, route iv
Outline: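 KM male mice (18−24 g), fasted 12 h before and 2 h after dosing. HN37 given orally at 5 mg/kg in 5% DMSO/5% Tween 80/90% saline, or iv at 2 mg/kg after dilution in saline with 1% Tween 80; n = 3 per time point. Blood sampled 0.25–24 h (from 0.083 h after iv); whole brain taken after oral dosing. Plasma and brain extracted with acetonitrile, quantified by LC−MS/MS; AUC0−t by trapezoidal method.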

[2] = Half life in Kunming mouse brain at 5 mg/kg, po measured upto 24 hrs by LC-MS/MS method; assay type: ADME, organism-based
Outline: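 Male KM mice (18−24 g) fasted 12 h before and 2 h after dosing, given 5 mg/kg orally in 5% DMSO/5% Tween 80/90% normal saline (n = 3 per time point). Aortic blood taken at 0.25–24 h and whole brain collected. Acetonitrile extraction with internal standard, then LC−MS/MS. Bioavailability calculated against the 2 mg/kg i.v. arm.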

[3] = Half life in Kunming mouse plasma at 2 mg/kg, iv measured upto 24 hrs by LC-MS/MS method; assay type: ADME, organism-based
Outline: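 Male KM mice (n = 3 per time point) given 2 mg/kg i.v. in normal saline with 1% Tween 80, diluted from the oral formulation. Retro-orbital plexus blood taken at 0.083–24 h. Plasma extracted with acetonitrile plus internal standard and assayed by LC−MS/MS.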

[4] = Tmax in Sprague-Dawley rat brain at 6 mg/kg, po measured upto 24 hrs by LC-MS/MS method; assay type: ADME, organism-based
Outline: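 Male SD rats (180–220 g) dosed orally at 2, 6 and 20 mg/kg, handled like the mice: fasting, 5% DMSO/5% Tween 80/saline vehicle, acetonitrile extraction, LC-MS/MS of plasma. In a separate set at 6 mg/kg p.o., blood and brain were sampled together.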

[5] = Half life in Sprague-Dawley rat at 6 mg/kg, po measured upto 24 hrs by LC-MS/MS method; assay type: ADME, organism-based; conditions: in vivo
Outline: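 Male SD rats (180−220 g) given single oral doses of 2, 6 and 20 mg/kg; handled as in the mouse PK study (fasted 12 h before and 2 h after dosing, 5% DMSO/5% Tween 80/90% saline formulation). In a separate 6 mg/kg p.o. set, blood and brain were sampled together. Plasma and brain levels by LC−MS/MS.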

[6] = Metabolic stability in mouse liver microsomes assessed as half life; assay type: ADME, Microsome
[7] = Metabolic stability in rat liver microsomes assessed as intrinsic clearance; assay type: ADME, Microsome; conditions: read-out: CLH
CYP2C8 = CYP2C8 (Homo sapiens, UniProt P10632); experiment: Inhibition of human liver microsome CYP2C8 at 0.10 to 50 uM preincubated with NADPH for 0.5 hrs followed by substrate addition by LC-MS/MS method relative to control; assay type: ADME; conditions: liver microsomes, dose 0.1-50 µM
CYP2C9 = CYP2C9 (Homo sapiens, UniProt P11712); experiment: Ratio of IC50 for human liver microsome CYP2C9 in absence of NADPH to IC50 for human liver microsome CYP2C9 in presence of NADPH; conditions: liver microsomes, read-out: Ratio IC50
CYP3A4 = CYP3A4 (Homo sapiens, UniProt P08684); experiment: Ratio of IC50 for human liver microsome CYP3A4 using midazolam as substrate in absence of NADPH to IC50 for human liver microsome CYP3A4 using midazolam as substrate in presence of NADPH; conditions: liver microsomes, probe midazolam, read-out: Ratio IC50
Outline: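 Human liver microsomes preincubated 0.5 h with 0.10−50 μM compound, with or without NADPH, then CYP-specific probe substrates added (CYP3A4 with midazolam 1′-hydroxylation and with testosterone 6β-hydroxylation). Metabolites quantified by LC−MS/MS; % activity remaining computed against no-compound control. IC50 fitted by Probit model; ratio = IC50(−NADPH)/IC50(+NADPH).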

Cytochrome P450 1A2 = Cytochrome P450 1A2 (Homo sapiens, UniProt P05177); experiment: Time dependent inhibition of human liver microsome CYP1A2 preincubated for 0.5 hrs in absence of NADPH followed by substrate addition by LC-MS/MS method; assay type: ADME, microsomes
Outline: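 Human liver microsomes preincubated 0.5 h with 0.10–50 μM test compound, with or without NADPH, then CYP-specific probe substrate added and incubation continued. Metabolite measured by LC-MS/MS; % activity remaining relative to no-compound control; IC50 fitted by Probit model. For CYP3A4, midazolam 1′-hydroxylation and testosterone 6β-hydroxylation were read separately.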

[8] = target: Potassium voltage-gated channel subfamily KQT member 2 (Rattus norvegicus) (UniProt O88943); experiment: Agonist activity at rat KCNQ2 channel expressed in CHO cells assessed as amplitude change of outward current at 0.1 uM by patch clamp method; assay type: cell-based; conditions: filed as agonist
Outline: (§1)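 Whole-cell patch clamp at room temperature on CHO cells (DMEM/F12, 10% FBS) transiently co-transfected with EGFP and hKCNQ1, rKCNQ2, rKCNQ3 A278T, hKCNQ4 or hKCNQ5; KCNQ2/3 at 1:1 cDNA ratio. Pipette solution 145 mM KCl, 5 mM MgATP, pH 7.3; bath 140 mM NaCl, 5 mM KCl, pH 7.4, under perfusion. V1/2 from Boltzmann fits; I/I0 is current amplitude with versus without compound; n = 4−6.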

CHO = experiment: Agonist activity at rat KCNQ3 A278T mutant expressed in CHO cells assessed as shift of half voltage of maximal activation at 0.1 uM by patch clamp method; assay type: cell-based; conditions: filed as agonist; outline: as §1
[9] = target: Potassium voltage-gated channel subfamily KQT member 5 (Homo sapiens) (UniProt Q9NR82); experiment: Agonist activity at human KCNQ5 channel expressed in CHO cells assessed as shift of half voltage of maximal activation at 0.1 uM by patch clamp method; assay type: cell-based; conditions: filed as agonist; outline: as §1
Mus musculus [10] = experiment: Anticonvulsant activity in MES induced Kunming mouse model of seizure at 2.5 mg/kg, po after 0.25 to 2 hr; assay type: functional; conditions: time 0.25-2 hrs
Outline: (§2)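 MES test in male KM mice. Compounds freshly suspended in 0.5% CMC-Na and given by gavage at 20 mL/kg; 160 V stimulus through ear clips. Protection scored as absence of hindlimb tonic extension; time course at 0.25, 0.5, 1 and 2 h, otherwise tested at 1 h. ED50 from dose−response by nonlinear regression; Fisher's exact test versus vehicle.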

Mus musculus [11] = experiment: Anticonvulsant activity in MES induced Kunming mouse model of seizure at 3 mg/kg, po after 1 hr; assay type: functional; outline: as §2

Chain of Potassium voltage-gated channel subfamily KQT member 5 (Homo sapiens) (Q9NR82 whole entry): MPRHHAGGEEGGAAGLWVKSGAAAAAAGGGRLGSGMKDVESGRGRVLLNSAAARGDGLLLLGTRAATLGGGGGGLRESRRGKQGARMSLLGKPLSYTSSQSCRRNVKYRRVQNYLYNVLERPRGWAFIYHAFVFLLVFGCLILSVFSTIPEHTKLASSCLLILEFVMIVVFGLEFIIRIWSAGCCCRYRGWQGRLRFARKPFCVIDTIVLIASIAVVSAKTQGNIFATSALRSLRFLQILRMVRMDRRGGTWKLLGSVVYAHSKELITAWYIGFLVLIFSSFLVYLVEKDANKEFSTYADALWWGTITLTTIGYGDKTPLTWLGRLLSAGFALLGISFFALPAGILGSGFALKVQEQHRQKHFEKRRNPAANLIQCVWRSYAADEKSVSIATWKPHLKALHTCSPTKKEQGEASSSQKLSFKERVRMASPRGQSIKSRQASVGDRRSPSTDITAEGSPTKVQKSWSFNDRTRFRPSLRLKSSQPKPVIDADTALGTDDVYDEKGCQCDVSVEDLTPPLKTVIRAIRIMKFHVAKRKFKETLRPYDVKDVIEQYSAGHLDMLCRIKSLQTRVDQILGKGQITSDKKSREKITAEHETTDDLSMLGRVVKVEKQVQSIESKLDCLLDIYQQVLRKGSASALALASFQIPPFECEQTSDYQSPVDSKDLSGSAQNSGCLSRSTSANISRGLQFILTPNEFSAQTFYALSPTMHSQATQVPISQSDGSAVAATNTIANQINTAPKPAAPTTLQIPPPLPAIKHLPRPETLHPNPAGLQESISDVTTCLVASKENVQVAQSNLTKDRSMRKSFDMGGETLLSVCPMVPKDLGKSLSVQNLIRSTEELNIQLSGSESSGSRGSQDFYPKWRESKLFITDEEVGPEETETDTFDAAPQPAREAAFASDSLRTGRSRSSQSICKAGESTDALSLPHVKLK
Chain of CYP2C8 (P10632 whole entry): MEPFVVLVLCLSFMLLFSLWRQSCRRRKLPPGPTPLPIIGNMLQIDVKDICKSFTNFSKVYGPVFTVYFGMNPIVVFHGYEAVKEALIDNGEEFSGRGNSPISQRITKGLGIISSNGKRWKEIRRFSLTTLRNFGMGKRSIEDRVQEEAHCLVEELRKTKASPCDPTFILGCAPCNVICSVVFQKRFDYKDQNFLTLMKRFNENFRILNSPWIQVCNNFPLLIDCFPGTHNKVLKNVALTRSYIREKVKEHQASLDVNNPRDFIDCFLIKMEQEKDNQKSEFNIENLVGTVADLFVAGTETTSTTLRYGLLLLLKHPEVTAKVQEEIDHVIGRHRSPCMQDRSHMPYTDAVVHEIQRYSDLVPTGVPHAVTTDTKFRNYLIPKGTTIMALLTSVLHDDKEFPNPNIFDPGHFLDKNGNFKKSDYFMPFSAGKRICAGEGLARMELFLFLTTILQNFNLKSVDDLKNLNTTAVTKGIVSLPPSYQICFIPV
Chain of Cytochrome P450 1A2 (P05177 whole entry): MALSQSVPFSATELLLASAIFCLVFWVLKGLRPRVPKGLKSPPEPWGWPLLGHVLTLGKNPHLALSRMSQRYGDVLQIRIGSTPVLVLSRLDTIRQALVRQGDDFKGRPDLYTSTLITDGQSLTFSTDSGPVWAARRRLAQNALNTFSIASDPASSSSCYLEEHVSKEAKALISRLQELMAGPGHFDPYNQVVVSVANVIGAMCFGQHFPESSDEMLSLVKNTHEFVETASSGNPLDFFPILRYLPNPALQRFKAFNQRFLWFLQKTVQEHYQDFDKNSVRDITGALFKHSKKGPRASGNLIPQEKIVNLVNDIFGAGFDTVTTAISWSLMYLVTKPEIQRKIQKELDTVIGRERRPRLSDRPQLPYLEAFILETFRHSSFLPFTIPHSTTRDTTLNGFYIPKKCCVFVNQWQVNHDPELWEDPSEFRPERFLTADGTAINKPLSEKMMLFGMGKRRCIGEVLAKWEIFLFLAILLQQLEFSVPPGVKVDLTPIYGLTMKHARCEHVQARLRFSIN
Chain of Potassium voltage-gated channel subfamily KQT member 2 (Rattus norvegicus) (O88943 whole entry, the tested form may be a part): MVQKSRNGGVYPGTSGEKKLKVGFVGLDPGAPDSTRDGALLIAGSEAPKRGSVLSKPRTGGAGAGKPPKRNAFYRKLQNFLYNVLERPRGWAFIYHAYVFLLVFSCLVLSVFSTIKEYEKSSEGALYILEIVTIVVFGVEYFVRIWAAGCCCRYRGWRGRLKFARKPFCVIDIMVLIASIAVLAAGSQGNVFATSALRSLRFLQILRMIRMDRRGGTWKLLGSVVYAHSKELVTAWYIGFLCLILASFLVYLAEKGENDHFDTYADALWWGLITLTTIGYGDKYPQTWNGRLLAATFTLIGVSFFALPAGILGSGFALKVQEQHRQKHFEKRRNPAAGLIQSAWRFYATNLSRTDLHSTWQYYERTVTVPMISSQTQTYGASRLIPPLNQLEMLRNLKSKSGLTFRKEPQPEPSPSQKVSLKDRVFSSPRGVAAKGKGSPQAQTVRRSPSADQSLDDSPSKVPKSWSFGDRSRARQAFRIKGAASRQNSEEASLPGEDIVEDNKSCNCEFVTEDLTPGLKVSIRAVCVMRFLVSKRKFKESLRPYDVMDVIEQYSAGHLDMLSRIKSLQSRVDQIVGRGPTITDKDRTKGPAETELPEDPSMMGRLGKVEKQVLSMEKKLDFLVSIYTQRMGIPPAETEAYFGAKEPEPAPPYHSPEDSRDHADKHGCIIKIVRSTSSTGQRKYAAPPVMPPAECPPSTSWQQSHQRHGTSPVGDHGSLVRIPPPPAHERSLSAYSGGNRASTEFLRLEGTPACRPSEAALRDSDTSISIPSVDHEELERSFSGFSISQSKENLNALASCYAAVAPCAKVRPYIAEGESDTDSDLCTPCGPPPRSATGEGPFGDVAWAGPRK
Chain of CYP2C9 (P11712 whole entry): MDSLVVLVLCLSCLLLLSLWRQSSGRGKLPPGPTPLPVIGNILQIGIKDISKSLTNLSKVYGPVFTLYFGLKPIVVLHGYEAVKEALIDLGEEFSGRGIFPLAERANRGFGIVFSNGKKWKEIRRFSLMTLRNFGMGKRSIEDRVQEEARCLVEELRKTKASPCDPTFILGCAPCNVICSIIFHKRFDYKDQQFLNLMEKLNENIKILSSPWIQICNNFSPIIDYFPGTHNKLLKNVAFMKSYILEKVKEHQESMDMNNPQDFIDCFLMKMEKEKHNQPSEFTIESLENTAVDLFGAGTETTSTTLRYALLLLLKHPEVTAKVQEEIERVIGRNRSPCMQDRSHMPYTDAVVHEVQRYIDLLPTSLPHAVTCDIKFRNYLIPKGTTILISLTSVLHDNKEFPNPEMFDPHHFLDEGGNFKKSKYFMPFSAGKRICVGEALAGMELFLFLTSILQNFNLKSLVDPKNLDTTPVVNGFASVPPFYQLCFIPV
Chain of CYP3A4 (P08684 whole entry): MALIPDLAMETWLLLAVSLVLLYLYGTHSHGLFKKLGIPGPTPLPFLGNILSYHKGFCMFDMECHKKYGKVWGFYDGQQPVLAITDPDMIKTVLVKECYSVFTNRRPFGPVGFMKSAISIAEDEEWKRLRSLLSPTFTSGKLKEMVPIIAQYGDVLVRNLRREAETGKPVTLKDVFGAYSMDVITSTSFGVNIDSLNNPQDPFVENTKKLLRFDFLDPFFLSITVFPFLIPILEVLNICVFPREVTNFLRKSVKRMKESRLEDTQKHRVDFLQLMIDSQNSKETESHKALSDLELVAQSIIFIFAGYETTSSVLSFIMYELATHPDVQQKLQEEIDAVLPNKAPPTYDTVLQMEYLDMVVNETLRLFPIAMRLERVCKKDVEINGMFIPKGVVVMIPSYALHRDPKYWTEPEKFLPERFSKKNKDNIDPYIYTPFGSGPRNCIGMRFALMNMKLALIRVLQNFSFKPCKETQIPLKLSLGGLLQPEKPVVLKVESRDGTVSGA

Work on `C#CCN(Cc1ccc(F)cc1)c1cc(C)c(NC(=O)OC)c(C)c1` yielded an AUC(0-t) at 24 h [1] of 531 ng·h/mL, a half-life [2] of 117 min and a half-life [3] of 48 min. For the same compound, the Tmax [4] was 15 min, the half-life [5] was 142 min and the half-life [6] was 12.5 min. It also gave a CLint scaled [7] of 105 mL/min/kg, an inhibition at 0.5 h, up to 50 µM (CYP2C8) of under 25% and an IC50 shift (CYP2C9) of under 1.5. The IC50 shift (CYP3A4) was under 1.5, the IC50 (Cytochrome P450 1A2) was 142 µM and the Activity [8] was 3.4. For the same compound, the Activity (CHO) was -43.1 mV, the Activity [9] was -9.03 mV and the Activity (Mus musculus [10]) was 40%. It also gave an Activity (Mus musculus [11]) of 62.5%.
